Read-outs that look alike come from different tables or passages of the source.
Key:
DLD1 cells [1] = assay: Western blot of signaling proteins; type: cell-based, human; settings: 48 hours, different concentrations
colon and glioma cells = assay: FACS analysis of cell cycle distribution; type: cell-based; settings: all the cell lines, low concentrations, 48 hours
Method in brief: (§1)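 Cells treated with test compound at several concentrations for 48 h. 1×10^6 cells trypsinized, washed in PBS and resuspended in 1% BSA/PBS. Fixed in 3 volumes of −20 °C ethanol for ≥1 h, washed twice, then stained ≥3 h at 4 °C at ~1×10^6 cells/ml in PI (50μg/ml), RNase A (0.5μg/ml) and 3.8mM sodium citrate. Flow cytometry, excitation 535nm, emission 617nm, ≥10,000 cells/sample.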

HEK293 cells [2] = assay: FACS analysis of cell cycle distribution; type: cell-based, human; settings: 48 hours
Method in brief: as §1

C6 cells [3] = assay: Caspase 3/7 activity assay; type: cell-based, rat; settings: 24 hours treatment, any of the tested concentrations
c-Src = c-Src (Homo sapiens, UniProt P12931); assay: Recombinant kinase 33P-ATP activity assay; type: biochemical
Chain of c-Src (P12931 whole entry): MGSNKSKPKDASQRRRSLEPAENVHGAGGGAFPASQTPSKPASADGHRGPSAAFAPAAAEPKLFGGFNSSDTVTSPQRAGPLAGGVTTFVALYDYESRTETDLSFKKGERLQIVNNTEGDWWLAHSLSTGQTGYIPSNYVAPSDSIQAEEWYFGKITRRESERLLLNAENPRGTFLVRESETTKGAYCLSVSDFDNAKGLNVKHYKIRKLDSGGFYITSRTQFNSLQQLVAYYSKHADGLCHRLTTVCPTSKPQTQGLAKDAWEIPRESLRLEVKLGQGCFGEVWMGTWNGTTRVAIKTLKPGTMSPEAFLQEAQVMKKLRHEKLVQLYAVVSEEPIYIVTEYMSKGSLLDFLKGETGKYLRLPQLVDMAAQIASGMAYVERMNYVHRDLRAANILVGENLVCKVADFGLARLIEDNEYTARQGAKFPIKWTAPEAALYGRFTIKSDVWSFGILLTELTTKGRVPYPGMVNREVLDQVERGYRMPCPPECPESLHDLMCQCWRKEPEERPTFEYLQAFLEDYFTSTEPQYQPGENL

DLD1 cells [4] = assay: Caspase 3/7 activity assay; type: cell-based, human; settings: 24 hours treatment, 0.2, 1 and 5μM
Method in brief: (§2)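 Cells grown in DMEM with 10% FBS and penicillin/streptomycin at 37°C, 5% CO2, then seeded at 1×10^4 per well. […] Caspase 3/7 read by caspase-Glo, normalized to each line's untreated control (=1); mean of 6 wells ± standard deviation.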

FGFR2 = FGFR2 (Homo sapiens, UniProt P21802); assay: Recombinant kinase 33P-ATP activity assay; type: biochemical
EGFr = EGFr (Homo sapiens, UniProt P00533); assay: Recombinant kinase 33P-ATP activity assay; type: biochemical
Chain of EGFr (P00533 25-1210): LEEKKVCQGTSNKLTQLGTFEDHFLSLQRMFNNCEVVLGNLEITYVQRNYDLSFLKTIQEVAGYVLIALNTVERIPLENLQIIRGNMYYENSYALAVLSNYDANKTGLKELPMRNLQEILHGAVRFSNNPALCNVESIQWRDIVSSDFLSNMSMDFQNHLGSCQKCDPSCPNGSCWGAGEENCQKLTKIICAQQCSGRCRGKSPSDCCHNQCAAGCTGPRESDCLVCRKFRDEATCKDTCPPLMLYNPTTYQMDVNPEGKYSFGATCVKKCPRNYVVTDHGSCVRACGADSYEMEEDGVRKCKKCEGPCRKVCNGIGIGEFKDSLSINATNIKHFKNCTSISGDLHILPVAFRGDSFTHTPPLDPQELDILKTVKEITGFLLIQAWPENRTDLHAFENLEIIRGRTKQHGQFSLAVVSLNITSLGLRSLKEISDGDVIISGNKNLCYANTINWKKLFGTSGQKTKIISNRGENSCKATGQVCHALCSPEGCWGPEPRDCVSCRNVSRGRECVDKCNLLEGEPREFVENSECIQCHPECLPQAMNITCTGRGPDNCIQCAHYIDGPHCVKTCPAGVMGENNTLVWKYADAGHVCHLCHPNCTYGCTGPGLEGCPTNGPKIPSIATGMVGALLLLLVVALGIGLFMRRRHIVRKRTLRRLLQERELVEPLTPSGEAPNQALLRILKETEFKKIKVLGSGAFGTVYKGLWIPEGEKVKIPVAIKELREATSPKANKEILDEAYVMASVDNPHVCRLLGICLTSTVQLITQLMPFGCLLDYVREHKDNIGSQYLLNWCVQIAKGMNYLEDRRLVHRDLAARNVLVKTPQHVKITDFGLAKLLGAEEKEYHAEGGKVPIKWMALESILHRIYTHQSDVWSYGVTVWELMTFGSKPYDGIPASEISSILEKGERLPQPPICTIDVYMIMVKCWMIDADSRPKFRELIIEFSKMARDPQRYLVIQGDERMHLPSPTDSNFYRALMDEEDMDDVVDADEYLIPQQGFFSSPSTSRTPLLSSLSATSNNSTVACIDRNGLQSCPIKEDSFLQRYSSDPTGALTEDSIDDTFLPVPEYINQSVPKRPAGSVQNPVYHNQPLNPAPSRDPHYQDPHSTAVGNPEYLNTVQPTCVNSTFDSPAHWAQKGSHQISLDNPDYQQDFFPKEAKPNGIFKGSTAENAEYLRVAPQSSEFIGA

ERBB2/HER2 = ERBB2/HER2 (Homo sapiens, UniProt P04626); assay: Recombinant kinase 33P-ATP activity assay; type: biochemical
Chain of ERBB2/HER2 (P04626 23-1255): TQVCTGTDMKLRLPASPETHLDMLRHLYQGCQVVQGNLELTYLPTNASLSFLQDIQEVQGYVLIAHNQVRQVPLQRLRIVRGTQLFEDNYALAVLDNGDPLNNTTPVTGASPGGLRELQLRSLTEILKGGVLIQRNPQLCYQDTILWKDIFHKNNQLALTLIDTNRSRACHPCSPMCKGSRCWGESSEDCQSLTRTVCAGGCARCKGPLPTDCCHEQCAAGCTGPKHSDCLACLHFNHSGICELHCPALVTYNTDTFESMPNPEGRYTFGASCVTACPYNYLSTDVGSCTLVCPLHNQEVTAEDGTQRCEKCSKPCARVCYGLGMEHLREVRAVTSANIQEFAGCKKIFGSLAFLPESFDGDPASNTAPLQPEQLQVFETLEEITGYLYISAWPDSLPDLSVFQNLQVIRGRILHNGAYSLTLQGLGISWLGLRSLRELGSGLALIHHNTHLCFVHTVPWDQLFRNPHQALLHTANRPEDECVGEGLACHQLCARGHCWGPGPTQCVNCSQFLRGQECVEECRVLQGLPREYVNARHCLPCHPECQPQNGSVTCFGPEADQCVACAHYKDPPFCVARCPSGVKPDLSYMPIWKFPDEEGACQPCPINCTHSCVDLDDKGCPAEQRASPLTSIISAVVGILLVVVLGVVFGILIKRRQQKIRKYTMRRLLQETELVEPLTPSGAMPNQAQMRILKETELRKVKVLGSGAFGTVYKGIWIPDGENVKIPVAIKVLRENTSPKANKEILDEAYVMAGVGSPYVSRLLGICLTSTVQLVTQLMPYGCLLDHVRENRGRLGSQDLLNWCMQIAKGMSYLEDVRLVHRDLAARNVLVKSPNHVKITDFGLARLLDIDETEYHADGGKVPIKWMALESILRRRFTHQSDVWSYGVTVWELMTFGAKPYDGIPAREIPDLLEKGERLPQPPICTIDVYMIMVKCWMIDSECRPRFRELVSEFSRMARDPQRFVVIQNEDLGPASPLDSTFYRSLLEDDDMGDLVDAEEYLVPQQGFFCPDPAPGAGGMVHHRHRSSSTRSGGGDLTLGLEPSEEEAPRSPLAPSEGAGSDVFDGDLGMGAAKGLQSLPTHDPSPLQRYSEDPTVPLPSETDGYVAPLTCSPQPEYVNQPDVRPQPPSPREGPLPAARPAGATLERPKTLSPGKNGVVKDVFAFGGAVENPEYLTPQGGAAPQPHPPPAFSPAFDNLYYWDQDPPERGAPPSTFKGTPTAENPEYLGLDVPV

[5] = tested on: GPCR pathway genes in C6, HCT116, DLD1 and Difi cells; assay: GPCR signaling pathway profiling by real-time PCR; type: cell-based; settings: 5μM, 48 hours, all 4 cell lines
Method in brief: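 Total RNA taken from C6, DLD1, HCT116 and Difi cells treated with or without 5μM test compound for 48 h, then reverse transcribed. DLD1 cDNA screened on an 82-gene human GPCR-pathway qPCR array, with control and treated expression compared by subtraction. Hits confirmed in C6 and the three colon lines by SYBR Green real-time PCR with primers in different coding regions.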

KDR/VEGFR2 = KDR/VEGFR2 (Homo sapiens, UniProt P35968); assay: Recombinant kinase 33P-ATP activity assay; type: biochemical
C6 cells [6] = assay: Cell growth inhibition; type: cell-based, rat; settings: through apoptosis
Difi cells = assay: Caspase 3/7 activity assay; type: cell-based, human; settings: 24 hours treatment, compared with Cetuximab
Method in brief: as §2

FGFR1 = FGFR1 (Homo sapiens, UniProt P11362); assay: Recombinant kinase 33P-ATP activity assay; type: biochemical
C6 cells [7] = assay: Western blot of signaling proteins; type: cell-based, rat; settings: 48 hours
Method in brief: (§3)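 Cells exposed to indicated concentrations of test compound for 48 h. Harvested by trypsin/EDTA, lysed 15 min on ice in M-PER with protease inhibitors (10^7 cells/ml), cleared at 17000rpm for 30 min. Protein measured by Bradford; 30μg resolved by SDS-PAGE onto PVDF. Blocked in 5% milk/TBST; primary antibodies overnight at 4°C, HRP secondaries 1 h at room temperature; ECL detection with β-tubulin loading control.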

CDK2/cyclin A = CDK2/cyclin A (Homo sapiens, UniProt P24941); assay: Recombinant kinase 33P-ATP activity assay; type: biochemical
FLT1/VEGFR1 = FLT1/VEGFR1 (Homo sapiens, UniProt P17948); assay: Recombinant kinase 33P-ATP activity assay; type: biochemical
PDGFRa = PDGFRa (Homo sapiens, UniProt P16234); assay: Recombinant kinase 33P-ATP activity assay; type: biochemical
Chain of PDGFRa (P16234 24-1089): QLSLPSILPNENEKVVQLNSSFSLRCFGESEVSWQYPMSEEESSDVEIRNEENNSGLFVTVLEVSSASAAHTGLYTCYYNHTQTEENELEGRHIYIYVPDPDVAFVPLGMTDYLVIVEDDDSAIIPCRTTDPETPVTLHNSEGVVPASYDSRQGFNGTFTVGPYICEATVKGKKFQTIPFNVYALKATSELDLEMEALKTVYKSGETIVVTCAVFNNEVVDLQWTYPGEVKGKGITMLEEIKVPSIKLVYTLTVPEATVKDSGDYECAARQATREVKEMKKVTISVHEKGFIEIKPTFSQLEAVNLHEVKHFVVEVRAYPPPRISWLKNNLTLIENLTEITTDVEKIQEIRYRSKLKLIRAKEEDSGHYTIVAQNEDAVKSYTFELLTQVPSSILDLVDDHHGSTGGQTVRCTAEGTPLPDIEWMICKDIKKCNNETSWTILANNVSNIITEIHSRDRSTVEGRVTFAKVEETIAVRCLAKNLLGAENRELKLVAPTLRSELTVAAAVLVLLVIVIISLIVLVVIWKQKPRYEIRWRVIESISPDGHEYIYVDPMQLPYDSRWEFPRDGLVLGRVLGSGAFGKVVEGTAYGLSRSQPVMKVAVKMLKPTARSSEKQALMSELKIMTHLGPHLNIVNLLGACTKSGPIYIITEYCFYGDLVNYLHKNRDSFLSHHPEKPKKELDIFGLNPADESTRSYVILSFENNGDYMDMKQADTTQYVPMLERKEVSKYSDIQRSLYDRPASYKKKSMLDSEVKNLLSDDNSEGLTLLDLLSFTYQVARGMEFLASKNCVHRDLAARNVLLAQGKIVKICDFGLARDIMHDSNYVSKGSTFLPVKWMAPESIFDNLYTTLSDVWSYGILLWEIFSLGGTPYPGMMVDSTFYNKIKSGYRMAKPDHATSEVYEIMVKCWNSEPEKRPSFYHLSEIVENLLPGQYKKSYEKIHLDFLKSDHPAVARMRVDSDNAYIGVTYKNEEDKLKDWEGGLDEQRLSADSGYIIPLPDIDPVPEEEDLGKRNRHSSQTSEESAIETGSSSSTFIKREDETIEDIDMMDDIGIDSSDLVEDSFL

PDGFrb = PDGFrb (Homo sapiens, UniProt P09619); assay: Recombinant kinase 33P-ATP activity assay; type: biochemical
Chain of PDGFrb (P09619 33-1106): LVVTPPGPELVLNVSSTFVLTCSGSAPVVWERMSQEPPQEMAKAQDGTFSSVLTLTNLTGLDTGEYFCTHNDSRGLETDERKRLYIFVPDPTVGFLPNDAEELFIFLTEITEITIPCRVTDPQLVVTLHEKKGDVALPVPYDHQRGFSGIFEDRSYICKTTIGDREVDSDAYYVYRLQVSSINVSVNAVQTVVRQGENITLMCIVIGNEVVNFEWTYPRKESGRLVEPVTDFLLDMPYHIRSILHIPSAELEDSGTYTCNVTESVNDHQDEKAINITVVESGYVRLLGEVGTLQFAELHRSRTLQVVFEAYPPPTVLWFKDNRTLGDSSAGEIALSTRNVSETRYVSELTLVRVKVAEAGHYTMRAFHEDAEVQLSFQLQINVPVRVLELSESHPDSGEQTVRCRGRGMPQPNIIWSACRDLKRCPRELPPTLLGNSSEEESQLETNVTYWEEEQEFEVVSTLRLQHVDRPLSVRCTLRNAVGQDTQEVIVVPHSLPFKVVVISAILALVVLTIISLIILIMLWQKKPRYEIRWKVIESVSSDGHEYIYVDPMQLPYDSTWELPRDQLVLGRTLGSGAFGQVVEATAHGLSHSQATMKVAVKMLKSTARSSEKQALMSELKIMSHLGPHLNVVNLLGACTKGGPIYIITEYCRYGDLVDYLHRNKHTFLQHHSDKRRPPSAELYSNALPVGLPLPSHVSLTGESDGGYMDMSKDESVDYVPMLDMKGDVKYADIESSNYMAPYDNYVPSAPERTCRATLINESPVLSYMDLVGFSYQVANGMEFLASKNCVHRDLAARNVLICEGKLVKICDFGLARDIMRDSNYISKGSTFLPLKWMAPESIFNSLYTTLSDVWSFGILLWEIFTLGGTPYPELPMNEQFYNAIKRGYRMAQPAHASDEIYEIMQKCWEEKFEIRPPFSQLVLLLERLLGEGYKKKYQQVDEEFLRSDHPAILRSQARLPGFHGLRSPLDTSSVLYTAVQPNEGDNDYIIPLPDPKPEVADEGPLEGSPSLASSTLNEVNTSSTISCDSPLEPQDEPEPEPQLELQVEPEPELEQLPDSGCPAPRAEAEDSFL

HCT116 cells [8] = assay: Western blot of signaling proteins; type: cell-based, human; settings: 48 hours, different concentrations
DLD1 cells [9] = assay: Cell growth inhibition; type: cell-based, human; settings: through apoptosis; more effective toward DLD1 cells
HEK293 cells [10] = assay: Caspase 3/7 activity assay; type: cell-based, human; settings: 24 hours treatment, 0.2, 1 and 5μM
Method in brief: as §2

HEK293 cells [11] = assay: Western blot of signaling proteins; type: cell-based, human; settings: 48 hours
Method in brief: as §3

HCT116 cells [12] = assay: Caspase 3/7 activity assay; type: cell-based, human; settings: 24 hours treatment, up to 5μM
Method in brief: as §2

[13] = read-out: % Enzyme Activity (Relative to DMSO Controls – 100%) Data 1
[14] = read-out: % Enzyme Activity (Relative to DMSO Controls – 100%) Data 2

`CCn1c2ccccc2c2cc(N/N=C3/C(=O)NN=C3C)ccc21` [VUGX01, (4E)-4-[2-(9-ethyl-9H-carbazol-3-yl)hydrazin-1-ylidene]-3-methyl-4,5-dihydro-1H-pyrazol-5-one] was tested, and the “p-c-raf (Ser259) and map2k level” value (DLD1 cells [1]) was “increased at low concentrations and decreased at high concentrations”, the “effects on G1 or G2/M phases” value (colon and glioma cells) was “minimal effects” and the cell cycle distribution (HEK293 cells [2]; 5μM) was “shifts the cell population from G1 to G2 phase”. The “cell death (cells in sub G0 phase)” value (HEK293 cells [2]) was “noticeable amount of cell death”, the caspase activation (C6 cells [3]) was “effectively activate” and the remaining activity at 1 µM (c-Src; [13]) was 99.2%. For the same compound, the remaining activity at 1 µM (c-Src; [14]) was 99%, the “caspase 3/7 activation” value (DLD1 cells [4]) was “greatly activate” and the remaining activity at 1 µM (FGFR2; [13]) was 96.1%. For the same compound, the remaining activity at 1 µM (FGFR2; [14]) was 94.9%, the “effects on EGFr kinase activity” value (EGFr; 1μM) was “minimal effects” and the remaining activity at 1 µM (EGFr; [13]) was 99.1%. The remaining activity at 1 µM (EGFr; [14]) was 97.8%, the remaining activity at 1 µM (ERBB2/HER2; [13]) was 99.3% and the remaining activity at 1 µM (ERBB2/HER2; [14]) was 98.2%. For the same compound, the “expression of AGT, AGTR1, AGTR2, GCGR, MMP9, PIK3CG, PTGS2, SCTR, TSHR” value [5] was “elevated”, the remaining activity at 1 µM (KDR/VEGFR2; [13]) was 98.3% and the remaining activity at 1 µM (KDR/VEGFR2; [14]) was 98%. The cell growth (C6 cells [6]) was “can inhibit the growth”, the caspase activation (Difi cells) was “less potent but is effective” and the remaining activity at 1 µM (FGFR1; [13]) was 107%. The remaining activity at 1 µM (FGFR1; [14]) was 104%, the “phosphorylation of AKT at serine 473” value (C6 cells [7]) was “minor increase” and the “inhibition on CDK2” value (CDK2/cyclin A; 1μM) was 6%. For the same compound, the remaining activity at 1 µM (CDK2/cyclin A; [13]) was 94.4%, the remaining activity at 1 µM (CDK2/cyclin A; [14]) was 94.2% and the inhibition at 1 µM (CDK2/cyclin A; read-out: inhibition on CDK2, 1μM) was 5 to 6%. The remaining activity at 1 µM (FLT1/VEGFR1; [13]) was 100%, the remaining activity at 1 µM (FLT1/VEGFR1; [14]) was 99.8% and the remaining activity at 1 µM (PDGFRa; [13]) was 96.3%. It also gave a remaining activity at 1 µM (PDGFRa; [14]) of 96.2%, a remaining activity at 1 µM (PDGFrb; [13]) of 100% and a remaining activity at 1 µM (PDGFrb; [14]) of 99.9%. The “p-c-raf (Ser259) and map2k level” value (HCT116 cells [8]) was “increased at low concentrations and decreased at high concentrations”, the cell growth (DLD1 cells [9]) was “can inhibit the growth” and the “caspase 3/7 activation” value (HEK293 cells [10]) was “only slight activation”. For the same compound, the “effect on tested proteins (p-c-raf, map2k, AKT, p-AKT)” value (HEK293 cells [11]) was “no effect” and the “caspase 3/7 activation” value (HCT116 cells [12]) was “minimal effect”.

Reference: publication PMC10563180 (Current cancer drug targets, 2020)
